What was measured:
Type in all cases: functional
T47D = assay: Anticancer activity against human T47D cells assessed as cell growth promotion at 10^-5 M after 48 hrs by SRB assay relative to control
HCT-15 = assay: Anticancer activity against human HCT15 cells assessed as cell growth promotion at 10^-5 M after 48 hrs by SRB assay relative to control
UACC-62 = assay: Anticancer activity against human UACC62 cells assessed as cell growth promotion at 10^-5 M after 48 hrs by SRB assay relative to control
SW-620 = assay: Anticancer activity against human SW620 cells assessed as cell growth promotion at 10^-5 M after 48 hrs by SRB assay relative to control
CAKI-1 = assay: Anticancer activity against human Caki1 cells assessed as cell growth promotion at 10^-5 M after 48 hrs by SRB assay relative to control
HT-29 = assay: Anticancer activity against human HT-29 cells assessed as cell growth promotion at 10^-5 M after 48 hrs by SRB assay relative to control
RXF 393 = assay: Anticancer activity against human RXF393 cells assessed as cell growth promotion at 10^-5 M after 48 hrs by SRB assay relative to control
UACC-257 = assay: Anticancer activity against human UACC257 cells assessed as cell growth promotion at 10^-5 M after 48 hrs by SRB assay relative to control
KM12 = assay: Anticancer activity against human KM12 cells assessed as cell growth promotion at 10^-5 M after 48 hrs by SRB assay relative to control
SF-295 = assay: Anticancer activity against human SF295 cells assessed as cell growth promotion at 10^-5 M after 48 hrs by SRB assay relative to control
SF-539 = assay: Anticancer activity against human SF539 cells assessed as cell growth promotion at 10^-5 M after 48 hrs by SRB assay relative to control
U-251 = assay: Anticancer activity against human U251 cells assessed as cell growth promotion at 10^-5 M after 48 hrs by SRB assay relative to control
SR = assay: Anticancer activity against human SR cells assessed as cell growth promotion at 10^-5 M after 48 hrs by SRB assay relative to control
786-0 = assay: Anticancer activity against human 786-0 cells assessed as cell growth promotion at 10^-5 M after 48 hrs by SRB assay relative to control
DU-145 = assay: Anticancer activity against human DU145 cells assessed as cell growth promotion at 10^-5 M after 48 hrs by SRB assay relative to control
HL-60(TB) = assay: Anticancer activity against human HL-60(TB) cells assessed as cell growth promotion at 10^-5 M after 48 hrs by SRB assay relative to control
Summary of the method: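 NCI-60 single-dose screen: compound at 10^-5 M, 48 h at 37 °C, 5% CO2; cells grown in RPMI 1640 with 5% FBS and 2 mM L-glutamine, pre-incubated 24 h before dosing. Adherent cells fixed with cold TCA; endpoint is sulforhodamine B protein staining. Percent growth of treated cells is reported relative to untreated control.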

PC-3 = assay: Anticancer activity against human PC3 cells assessed as cell growth promotion at 10^-5 M after 48 hrs by SRB assay relative to control
OVCAR-3 = assay: Anticancer activity against human OVCAR3 cells assessed as cell growth promotion at 10^-5 M after 48 hrs by SRB assay relative to control
LOX IMVI = assay: Anticancer activity against human LOXIMVI cells assessed as cell growth promotion at 10^-5 M after 48 hrs by SRB assay relative to control
TK-10 = assay: Anticancer activity against human TK10 cells assessed as cell growth promotion at 10^-5 M after 48 hrs by SRB assay relative to control
HCC 2998 = assay: Anticancer activity against human HCC2998 cells assessed as cell growth promotion at 10^-5 M after 48 hrs by SRB assay relative to control
SK-OV-3 = assay: Anticancer activity against human SKOV3 cells assessed as cell growth promotion at 10^-5 M after 48 hrs by SRB assay relative to control
ACHN = assay: Anticancer activity against human ACHN cells assessed as cell growth promotion at 10^-5 M after 48 hrs by SRB assay relative to control
MDA-MB-435 = assay: Anticancer activity against human MDA-MB-435 cells assessed as cell growth promotion at 10^-5 M after 48 hrs by SRB assay relative to control
EKVX = assay: Anticancer activity against human EKVX cells assessed as cell growth promotion at 10^-5 M after 48 hrs by SRB assay relative to control
NCI-H23 = assay: Anticancer activity against human NCI-H23 cells assessed as cell growth promotion at 10^-5 M after 48 hrs by SRB assay relative to control
SN12C = assay: Anticancer activity against human SN12C cells assessed as cell growth promotion at 10^-5 M after 48 hrs by SRB assay relative to control
SF-268 = assay: Anticancer activity against human SF268 cells assessed as cell growth promotion at 10^-5 M after 48 hrs by SRB assay relative to control
SK-MEL-28 = assay: Anticancer activity against human SK-MEL-28 cells assessed as cell growth promotion at 10^-5 M after 48 hrs by SRB assay relative to control
SK-MEL-5 = assay: Anticancer activity against human SK-MEL-5 cells assessed as cell growth promotion at 10^-5 M after 48 hrs by SRB assay relative to control
COLO 205 = assay: Anticancer activity against human COLO205 cells assessed as cell growth promotion at 10^-5 M after 48 hrs by SRB assay relative to control
IGROV-1 = assay: Anticancer activity against human IGROV1 cells assessed as cell growth promotion at 10^-5 M after 48 hrs by SRB assay relative to control
NCI/ADR-RES = assay: Anticancer activity against human NCI/ADR-RES cells assessed as cell growth promotion at 10^-5 M after 48 hrs by SRB assay relative to control
A498 = assay: Anticancer activity against human A498 cells assessed as cell growth promotion at 10^-5 M after 48 hrs by SRB assay relative to control
MCF7 = assay: Anticancer activity against human MCF7 cells assessed as cell growth promotion at 10^-5 M after 48 hrs by SRB assay relative to control
MOLT-4 = assay: Anticancer activity against human MOLT4 cells assessed as cell growth promotion at 10^-5 M after 48 hrs by SRB assay relative to control
OVCAR-5 = assay: Anticancer activity against human OVCAR5 cells assessed as cell growth promotion at 10^-5 M after 48 hrs by SRB assay relative to control
[1] = Anticancer activity against human […] cells assessed as cell growth promotion at 10^-5 M after 48 hrs by SRB assay relative to control
[2] = Anticancer activity against human Hs 578T cells assessed as cell growth promotion at 10^-5 M after 48 hrs by SRB assay relative to control

| SMILES | Activity (T47D) | Activity (HCT-15) | Activity (UACC-62) | Activity (SW-620) | Activity (CAKI-1) | Activity (RXF 393) | Activity (UACC-257) | Activity (KM12) | Activity (SF-295) | Activity (SF-539) | Activity (U-251) | Activity (SR) | Activity (786-0) | Activity (DU-145) | Activity (HL-60(TB)) | Activity (OVCAR-3) | Activity (LOX IMVI) | Activity (TK-10) | Activity (HCC 2998) | Activity (SK-OV-3) | also measured |
| --- | --- | --- | --- | --- | --- | --- | --- | --- | --- | --- | --- | --- | --- | --- | --- | --- | --- | --- | --- | --- | --- |
| O=C(O)c1ccc(-n2c(-c3ccco3)nc3ccccc3c2=O)cc1 | 83% | 93.69% | 84.67% | 106.15% | 102.24% | 109.93% | 107.43% | 104.99% | 108.58% | 104.2% | 102.8% | 92.85% | 105.17% | 111.42% | 94.52% | 105.38% | 98.82% | 94.73% | 120.31% | 107.59% | Activity (HT-29): 92%; Activity (PC-3): 86.25%; Activity (ACHN): 101.24%; Activity (MDA-MB-435): 112.17%; Activity (EKVX): 98.39%; Activity (NCI-H23): 98.82%; Activity (SN12C): 99.34%; Activity (SF-268): 106.85%; Activity (SK-MEL-28): 115.08%; Activity (SK-MEL-5): 94.96%; Activity (COLO 205): 103.97%; Activity (IGROV-1): 91.67%; Activity (NCI/ADR-RES): 102.28%; Activity (A498): 106.88%; Activity (MCF7): 63.47%; Activity (MOLT-4): 91.05%; Activity (OVCAR-5): 98.22% |
| O=c1c2ccccc2nc(-c2ccco2)n1O | 106.81% | 108.36% | 92.42% | 107.69% | 102.81% | 117.15% | 112.27% | 110.22% | 117.66% | 95.42% | 110.85% | 94.7% | 104.23% | 122.21% | 95.84% | 114.53% | 107.97% | 98.03% | 119.5% | 106.84% | Activity (HT-29): 103.19%; Activity (PC-3): 91.05%; Activity (ACHN): 98.81%; Activity (MDA-MB-435): 124.51%; Activity (EKVX): 109.13%; Activity (NCI-H23): 105.41%; Activity (SN12C): 98.6%; Activity (SF-268): 106.3%; Activity (SK-MEL-28): 109.58%; Activity (SK-MEL-5): 111.56%; Activity (COLO 205): 107.29%; Activity (IGROV-1): 103.91%; Activity (NCI/ADR-RES): 112.3%; Activity (A498): 97.65%; Activity (MCF7): 103.51%; Activity (MOLT-4): 101.31%; Activity (OVCAR-5): 100.49% |
| COc1cc(/C=C/c2ccc(NC(=O)c3ccccc3NC(=O)c3ccccc3)cc2)ccc1O | 89.85% | 98.82% | 98.83% | 109% | 95.9% | 95.14% | 104% | 106% | 162% | 110% | 103% | 106.41% | 95.86% | 108% | 97.49% | 107% | 92% | 97.64% | 99.7% | 96.53% | Activity (HT-29): 121%; Activity [1]: 79.36%; Activity (PC-3): 94.13%; Activity [2]: 100%; Activity (ACHN): 97.71%; Activity (MDA-MB-435): 107%; Activity (EKVX): 100%; Activity (NCI-H23): 105%; Activity (SN12C): 96.62%; Activity (SF-268): 108%; Activity (SK-MEL-28): 115%; Activity (SK-MEL-5): 86.16%; Activity (COLO 205): 115%; Activity (IGROV-1): 96.3%; Activity (NCI/ADR-RES): 117%; Activity (MCF7): 96.33%; Activity (MOLT-4): 86.81%; Activity (OVCAR-5): 116% |
| C(=C\c1nc2ccccc2nc1SCc1nc2ccccc2[nH]1)/c1ccccc1 | 34.6% | 96.13% | 61.37% | 83.03% | 77.88% | 97.82% | 67.72% | 79.7% | 58.32% | 97.75% | 79.81% | 83.8% | 76.68% | 74.33% | 77.83% | 65.02% | 56.83% | 44.74% | 86.35% | 73.61% | Activity [1]: 47.73%; Activity [2]: 90.1%; Activity (ACHN): 76.83%; Activity (MDA-MB-435): 88.93%; Activity (EKVX): 22.23%; Activity (NCI-H23): 52.23%; Activity (SN12C): 74.42%; Activity (SF-268): 88.12%; Activity (SK-MEL-28): 94.52%; Activity (SK-MEL-5): 17.4%; Activity (COLO 205): 75.7%; Activity (IGROV-1): 87.44%; Activity (NCI/ADR-RES): 53.22%; Activity (A498): 71.11%; Activity (MCF7): 40.3%; Activity (MOLT-4): 63.07%; Activity (OVCAR-5): 95.41% |
| O=C(Nc1ccccc1C(=O)Nc1ccc(/C=C/C=C/c2ccccc2)cc1)c1ccccc1 | 86.44% | 73.53% | 84.87% | 107% | 83.56% | 98.83% | 103% | 93.79% | 58.93% | 102% | 95.87% | 70.89% | 84.31% | 111% | 92.43% | 88.79% | 84.87% | 114% | 93.69% | 87.56% | Activity (HT-29): 111%; Activity [1]: 63.43%; Activity (PC-3): 75.75%; Activity [2]: 80.44%; Activity (ACHN): 87.29%; Activity (MDA-MB-435): 90.52%; Activity (EKVX): 87.7%; Activity (NCI-H23): 91.39%; Activity (SN12C): 87.79%; Activity (SF-268): 98.17%; Activity (SK-MEL-28): 107%; Activity (SK-MEL-5): 77.57%; Activity (COLO 205): 121%; Activity (IGROV-1): 78.34%; Activity (NCI/ADR-RES): 112%; Activity (MCF7): 100%; Activity (MOLT-4): 77.32%; Activity (OVCAR-5): 99.95% |

Source: ChEMBL document CHEMBL1781959, “Synthesis and in vitro antitumor activity of substituted quinazoline and quinoxaline derivatives: search for anticancer agent” (Eur J Med Chem, 2011)
